Laboratory results published in publication PMC2635062 (Cancer research, 2009).
Like-named read-outs stand apart in the source and are kept apart here.

Tests used:
SiHa = experiment: CellTiter-Glo cytotoxicity assay, SiHa; type: cell-based; settings: Homo sapiens
Method in brief: (§1)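 About 5,000 cells/well were dosed either continuously or for a 1 h pulse. After the pulse, cells were washed with pre-warmed medium and kept drug-free. Viability was read by CellTiter-Glo luminescence 72 h after dosing began. IC50 was the half-maximal growth-inhibiting concentration.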

HCT-116 = experiment: CellTiter-Glo cytotoxicity assay, HCT-116; type: cell-based; settings: Homo sapiens
Method in brief: as §1

SKNSH = experiment: CellTiter-Glo cytotoxicity assay, SKNSH; type: cell-based; settings: Homo sapiens, SK-N-SH
Method in brief: as §1

cancer cell lines = experiment: CellTiter-Glo cytotoxicity assay, cancer cell lines in general; type: cell-based, human
Method in brief: as §1

[1] = test system: various cancer cell lines; settings: read-out: IC50 against various cancer cell lines; in vitro; cited from earlier work
[2] = test system: MRC5, WI-38 and IMR-90 normal lung fibroblast cell lines; experiment: Caspase Glo 3/7 assay, normal lung fibroblasts; type: cell-based, human; settings: control, 1 microM for 72 hours
SiHa cells = experiment: Caspase Glo 3/7 assay, SiHa; type: cell-based, human; settings: 10 or 30 μM with 50 nM compound 3, 72 hours

Work on `CCC(=C/[C@H](C)C/C=C/C(C)=C/[C@@H](C)C(=O)[C@@H](C)[C@H](O)[C@@H](C)C/C(C)=C/C(=O)O)/C=C/[C@@H]1OC(=O)C=C[C@@H]1C` [Leptomycin B] yielded an IC50 (SiHa; 72 h, read-out: SiHa (IC50 nM) 72h) of 0.4 nM, an IC50 (SiHa; read-out: SiHa (IC50 nM) 1h) of 2.1 nM and an IC50 (HCT-116; HCT-116, 72 h, read-out: HCT-116 (IC50 nM) 72h) of 0.3 nM. It also gave an IC50 (HCT-116; HCT-116, read-out: HCT-116 (IC50 nM) 1h) of 4.3 nM, an IC50 (SKNSH; 72 h, read-out: SKNSH (IC50 nM) 72h) of 0.4 nM and an IC50 (SKNSH; read-out: SKNSH (IC50 nM) 1h) of 4.1 nM. For the same molecule, the IC50 (cancer cell lines; Homo sapiens, read-out: IC50, one hour exposure) was less than 5 nM, the “IC50, 72 hour exposure” value (cancer cell lines; most cancer cell lines, 72 hour exposure) was “sub-nanomolar” and the IC50 [1] was 0.1 to 10 nM.
For `CN[C@@H]1C[C@H]2O[C@@](C)([C@@H]1OC)n1c3ccccc3c3c4c(c5c6ccccc6n2c5c31)C(=O)NC4` [staurosporine], the “Caspase 3/7 activation” value [2] was “dramatic induction of caspases”.
For `Cc1ccc(C(=O)Cn2c3c(sc2=N)CCCC3)cc1` [pifithrin-alpha], the “Effect on compound 3-induced apoptosis (caspase 3/7)” value (SiHa cells) was “blocked compound 3-induced apoptosis”.
